Data on 4 compounds can be found in paper PMC5935540 (Cell, 2018).

In series [1] the test system is FK-506 binding protein family members (FKBP) 1A, 2, 3,4, and 5. In words: Arrayed affinity-selection/mass spectrometry binding assay, control compound. Set-up: species or system human. Conditions: control for the binder selection pipeline; FKBP1A highest signal.
The target of series [2] is T1, ABCG2 (Homo sapiens, UniProt Q9UNQ0).
T1 sequence (Q9UNQ0 1-655): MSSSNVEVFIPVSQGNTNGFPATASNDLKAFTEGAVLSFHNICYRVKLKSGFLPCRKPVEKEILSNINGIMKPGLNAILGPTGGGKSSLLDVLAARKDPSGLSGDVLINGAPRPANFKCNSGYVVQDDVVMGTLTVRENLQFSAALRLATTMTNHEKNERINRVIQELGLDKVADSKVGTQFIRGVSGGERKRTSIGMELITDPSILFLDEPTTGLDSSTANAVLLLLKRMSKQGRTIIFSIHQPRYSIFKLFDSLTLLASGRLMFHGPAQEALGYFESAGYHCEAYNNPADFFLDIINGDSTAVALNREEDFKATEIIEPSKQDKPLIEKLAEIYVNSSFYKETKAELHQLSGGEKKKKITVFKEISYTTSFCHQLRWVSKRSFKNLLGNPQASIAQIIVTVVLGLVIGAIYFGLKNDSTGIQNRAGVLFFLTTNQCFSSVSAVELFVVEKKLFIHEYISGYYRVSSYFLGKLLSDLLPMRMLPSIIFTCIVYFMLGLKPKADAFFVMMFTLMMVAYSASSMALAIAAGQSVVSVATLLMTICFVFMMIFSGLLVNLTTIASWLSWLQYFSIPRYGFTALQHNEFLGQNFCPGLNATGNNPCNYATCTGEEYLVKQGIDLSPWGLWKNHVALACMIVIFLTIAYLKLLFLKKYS
The experiment in a line: siRNA depletion of ABCG2 followed by THZ1 treatment. Format: cell-based. Conditions: ABCG2 depletion sensitized resistant cells; H157 cells, THZ1 50nM, 72 hrs.

The test system of series [3] is NSCLC cell line panel. In words: Cell viability dose response in NSCLC cell line panel. Format: cell-based, human. An outline of the steps: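 Viability read after 72 hrs of exposure to test compound at 5 µM, either alone or with HET-0016 at 100 nM. DMSO-treated cells serve as control.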
The conditions of series [4]: no reference given; cited from earlier work.

Consider `C=CC[C@@H]1/C=C(\C)C[C@H](C)C[C@H](OC)[C@H]2O[C@@](O)(C(=O)C(=O)N3CCCC[C@H]3C(=O)O[C@H](/C(C)=C/[C@@H]3CC[C@@H](O)[C@H](OC)C3)[C@H](C)[C@@H](O)CC1=O)[C@H](C)C[C@@H]2OC` [FK-506], for which, in series [1], the LC/MS binding signal result is recorded as “strongest signal”.
Consider `CN(C)C/C=C/C(=O)Nc1ccc(C(=O)Nc2cccc(Nc3ncc(Cl)c(-c4c[nH]c5ccccc45)n3)c2)cc1` [THZ1], for which the “efflux transporter substrate status” value in series [2] was “ABCG2 substrate”.
Regarding `CCCCc1ccc(N=CNO)c(C)c1` [HET0016], the “effect on SW001286 toxicity” value in series [3] (SW001286 5µM plus HET-0016 100nM, 72 hrs, two sensitive cell lines) is reported as “rescued”.
On to `CC(C)Oc1ccc(C(=O)N[C@H](CNC(=O)CN(C)C)Cc2ccc(-c3cn4cccc([C@H](C)O)c4n3)cc2)cc1Cl` [SW208097], for which the “sensitivity (ED50)” value in series [3] (cell lines with co-occuring mutations in TP53 and KEAP1) is given as “low nanomolar”. Further, in series [4], the pharmacokinetics in humans entry is “dose proportional pharmacokinetics”.
